Assay results published in the array DNA melting data of Ke et al. (doi:10.1101/2024.01.08.574731).

How the values were obtained:
[1] = folding enthalpy; higher = less favourable; fluorescence melt of hairpins on a sequencing array, two-state fit; conditions: sodium 0.088 M
Procedure, shortened: (§1)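 With Cy3 and quencher oligos annealed, library hairpins on a sequenced MiSeq flow cell were imaged for Cy3 fluorescence in 50 mM Na-HEPES pH 8.0, 25 mM NaCl, in 2.5 °C steps up to 60 °C. Melting temperature and folding enthalpy were derived from bootstrapped two-state fits of signals normalised to pre-quench Cy3 and to control constructs. Four replicates were combined by inverse variance, with fitted temperatures raised by 9.35 °C to match UV melts.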

[2] = melting temperature; fluorescence melt of hairpins on a sequencing array, two-state fit, raised by 9.35 °C to match UV melts; conditions: sodium 0.088 M
Procedure, shortened: as §1

| Sequence | folding enthalpy [1] | Tm [2] |
| --- | --- | --- |
| GGGCATCGAAAGATCCC (((.(((....)))))) | -30.4 kcal/mol | 50.4 °C |
| GGGCATGGAAACACGCCC ((((.((....)).)))) | -45.3 kcal/mol | 51.8 °C |
| GGGCATGGAAACGTGTCC ((.((.(....).)).)) | -29 kcal/mol | 45 °C |
| GGGCCAGGAAACCGACCC (((.(.(....).).))) | -20.9 kcal/mol | 34.6 °C |
| GGGCCCGAAAGGGCACCC ((((((....)))..))) | -9.72 kcal/mol | 65 °C |
| GGGCCCGCGAAAGCGCCC (((..(((....)))))) | -15.6 kcal/mol | 55.8 °C |
| GGGCCCGGAAACGGGCTC (.(((((....))))).) | -12.2 kcal/mol | 68 °C |
| GGGCCGACGAAAGTCCCC (((..(((....)))))) | -12 kcal/mol | 43.8 °C |
| GGGCCGCCGAAAGGCCCC (((..(((....)))))) | -13.6 kcal/mol | 64.1 °C |
| GGGCCTGGAAACAGACCC (((.(((....))).))) | -38.6 kcal/mol | 50.9 °C |
| GGGCCTGGAAACAGGTCC ((.((((....)))).)) | -36.4 kcal/mol | 65 °C |
| GGGCCTGGAAACGGGCTC (.(((.(....).))).) | -24 kcal/mol | 50.2 °C |
| GGGCGACGAAAGTCCCC (((.(((....)))))) | -27.5 kcal/mol | 55.4 °C |
| GGGCGAGGAAACTCGCTC (.(((((....))))).) | -15.8 kcal/mol | 58.1 °C |
| GGGCGAGGAAACTTGCCC ((((.((....)).)))) | -45.6 kcal/mol | 59.1 °C |
| GGGCGCCGAAAGGCACCC (((.(((....))).))) | -22.8 kcal/mol | 67.5 °C |
| GGGCGCGAAAGCGAACCC ((((((....)))..))) | -14 kcal/mol | 59.3 °C |
| GGGCGCGAAAGCGCTCCC ((((((....)))..))) | -9.05 kcal/mol | 53.6 °C |
| GGGCGGGCGAAAGCCCCC (((..(((....)))))) | -11.5 kcal/mol | 51.2 °C |
| GGGCGTCGAAAGACACCC (((.(((....))).))) | -43.8 kcal/mol | 58.9 °C |
| GGGCGTCGAAAGACTCCC (((.(((....))).))) | -38.3 kcal/mol | 53.9 °C |
| GGGCGTGGAAACGTGCCC ((((..(....)..)))) | -41.4 kcal/mol | 54.4 °C |
| GGGCTAACGAAAGTTCCC (((..(((....)))))) | -16.7 kcal/mol | 34.9 °C |

| Sequence | folding enthalpy [1] | Tm [2] |
| --- | --- | --- |
| GGGCTACGAAAGTACCCC (((.(((....))).))) | -17.5 kcal/mol | 49.4 °C |
| GGGCTATCGAAAGATCCC (((..(((....)))))) | -22 kcal/mol | 31.9 °C |
| GGGCTCCGAAAGGACCC (((.(((....)))))) | -30.1 kcal/mol | 57.4 °C |
| GGGCTCGAAAGAGACCCC ((((((....)))..))) | -12.7 kcal/mol | 63.8 °C |
| GGGCTCGAAAGAGATCCC ((((((....)))..))) | -18.9 kcal/mol | 47.8 °C |
| GGGCTCGAAAGAGGGCCC ((((((....)))..))) | -39.4 kcal/mol | 54.6 °C |
| GGGCTCGAAAGAGGTCCC ((((((....)))..))) | -17.1 kcal/mol | 48.2 °C |
| GGGCTCGAAAGAGTCCC ((((((....))).))) | -26.1 kcal/mol | 63.1 °C |
| GGGCTCGCGAAAGCGCCC (((..(((....)))))) | -15.7 kcal/mol | 56.5 °C |
| GGGCTCGGAAACGAGCTC (.(((((....))))).) | -15 kcal/mol | 62.9 °C |
| GGGCTTGGAAACAAACCC (((.(((....))).))) | -32.8 kcal/mol | 43.8 °C |
| GGGCTTGGAAACAAGCTC (.(((((....))))).) | -31.2 kcal/mol | 54.9 °C |
| GGGCTTGGAAACAGGCCC ((((.((....)).)))) | -43.9 kcal/mol | 59.1 °C |
| GGGGAACCGAAAGGTCCC (((..(((....)))))) | -17.3 kcal/mol | 55.6 °C |
| GGGGAAGGAAACTTCCTC (.(((((....))))).) | -21.6 kcal/mol | 46.8 °C |
| GGGGAAGGAAACTTTCCC (((.(((....))).))) | -29 kcal/mol | 48.3 °C |
| GGGGACGAAAGTCACCCC ((((((....)))..))) | -12.7 kcal/mol | 63.3 °C |
| GGGGACGAAAGTCCGCCC ((((((....)))..))) | -11.5 kcal/mol | 52.2 °C |
| GGGGACGAAAGTCTACCC ((((((....)))..))) | -17.9 kcal/mol | 47.2 °C |
| GGGGAGCGAAAGCTGCCC (((.(((....))).))) | -23.8 kcal/mol | 68.8 °C |
| GGGGAGCGAAAGCTTCCC (((.(((....))).))) | -36.5 kcal/mol | 68.2 °C |
| GGGGATACGAAAGTACCC (((..(((....)))))) | -24.2 kcal/mol | 49.2 °C |
| GGGGATCCGAAAGGACCC (((..(((....)))))) | -36.7 kcal/mol | 53.9 °C |

| Sequence | folding enthalpy [1] | Tm [2] |
| --- | --- | --- |
| GGGGATGGAAACATCCTC (.(((((....))))).) | -24.4 kcal/mol | 52.4 °C |
| GGGGATGGAAACATCTCC ((.((((....)))).)) | -32.1 kcal/mol | 50.3 °C |
| GGGGATGGAAACGTCCCC (((((.(....).))))) | -48.9 kcal/mol | 56.1 °C |
| GGGGCACCGAAAGGTCCC (((..(((....)))))) | -25.9 kcal/mol | 53.1 °C |
| GGGGCAGGAAACCGCCCC (((((.(....).))))) | -30.3 kcal/mol | 63.8 °C |
| GGGGCATCGAAAGATCCC (((..(((....)))))) | -21.9 kcal/mol | 48.4 °C |
| GGGGCCGAAAGGCGACCC ((((((....)))..))) | -15.9 kcal/mol | 55.9 °C |
| GGGGCCGAAAGGCGTCCC ((((((....)))..))) | -13.5 kcal/mol | 53.5 °C |
| GGGGCCGAAAGGCTCCCC ((((((....)))..))) | -11.7 kcal/mol | 65 °C |
| GGGGCCGAAAGGCTTCCC ((((((....)))..))) | -13.5 kcal/mol | 46.4 °C |
| GGGGCCGGAAACGACCCC ((((.((....)).)))) | -44.1 kcal/mol | 59.2 °C |
| GGGGCGCCGAAAGGCCCC (((..(((....)))))) | -15 kcal/mol | 66.1 °C |
| GGGGCTTCGAAAGAACCC (((..(((....)))))) | -20.4 kcal/mol | 49.1 °C |
| GGGGGAACGAAAGTTCCC (((..(((....)))))) | -8.07 kcal/mol | 64.3 °C |
| GGGGGCGAAAGCCGGCCC ((((((....)))..))) | -14.3 kcal/mol | 48 °C |
| GGGGGCGAAAGCCTCCC ((((((....))).))) | -15.7 kcal/mol | 66.1 °C |
| GGGGGCGAAAGCCTTCCC ((((((....)))..))) | -13.1 kcal/mol | 42.3 °C |
| GGGGGGAAACCCCC (((((....))))) | -21.5 kcal/mol | 65.9 °C |
| GGGGGGGGAAACCCCTCC ((.((((....)))).)) | -17.5 kcal/mol | 60.9 °C |
| GGGGGGGGAAACCCTCCC (((.(((....))).))) | -31.3 kcal/mol | 59.4 °C |
| GGGGGGGGAAACTCCCCC (((((.(....).))))) | -20.3 kcal/mol | 64.3 °C |
| GGGGGTGGAAACACTCCC (((.(((....))).))) | -37.6 kcal/mol | 56.5 °C |
| GGGGTAGGAAACCACCCC (((((.(....).))))) | -30.2 kcal/mol | 50.7 °C |

| Sequence | folding enthalpy [1] | Tm [2] |
| --- | --- | --- |
| GGGGTCACGAAAGTGCCC (((..(((....)))))) | -21.4 kcal/mol | 58.8 °C |
| GGGGTCCCGAAAGGGCCC (((..(((....)))))) | -14.6 kcal/mol | 65.3 °C |
| GGGGTCGAAAGACACCCC ((((((....)))..))) | -12.6 kcal/mol | 61.8 °C |
| GGGGTCGAAAGACAGCCC ((((((....)))..))) | -16.6 kcal/mol | 46.2 °C |
| GGGGTCGAAAGACCACCC ((((((....)))..))) | -12.7 kcal/mol | 54.7 °C |
| GGGGTCGAAAGACGCCC ((((((....))).))) | -18.8 kcal/mol | 57.7 °C |
| GGGGTCGAAAGACTCCCC ((((((....)))..))) | -22.2 kcal/mol | 54.3 °C |
| GGGGTCGCGAAAGCGCCC (((..(((....)))))) | -16.4 kcal/mol | 60.7 °C |
| GGGGTCGGAAACGATCCC (((.(((....))).))) | -48.4 kcal/mol | 59.7 °C |
| GGGGTCGGAAACGGTCCC (((..((....))..))) | -37.3 kcal/mol | 49.4 °C |
| GGGGTGGGAAACTGCCCC ((((..(....)..)))) | -30.2 kcal/mol | 51.7 °C |
| GGGGTTCCGAAAGGACCC (((..(((....)))))) | -32.6 kcal/mol | 56.2 °C |
| GGGGTTCGAAAGAAGCCC (((.(((....))).))) | -41.5 kcal/mol | 66.3 °C |
| GGGGTTGGAAACAGCCTC (.((.((....)).)).) | -21.6 kcal/mol | 39.1 °C |
| GGGGTTTCGAAAGAACCC (((..(((....)))))) | -32.9 kcal/mol | 50.8 °C |
| GGGTAAGGAAACTTACCC (((((((....))))))) | -44.9 kcal/mol | 58.6 °C |
| GGGTAAGGAAACTTACTC (.(((((....))))).) | -23.7 kcal/mol | 37.9 °C |
| GGGTACCGAAAGGTTCCC (((.(((....))).))) | -30.3 kcal/mol | 56.2 °C |
| GGGTACGAAAGTAGCCCC ((((((....)))..))) | -14.5 kcal/mol | 55 °C |
| GGGTACGGAAACGTACTC (.(((((....))))).) | -16.1 kcal/mol | 51.2 °C |
| GGGTACGGAAACGTGCTC (.(.(((....))).).) | -21.5 kcal/mol | 43.1 °C |
| GGGTAGGGAAACCCACCC ((((.((....)).)))) | -29.2 kcal/mol | 48.3 °C |
